SMILES strings stand for the structures. Where two headings read alike, the source gives them in different places.

Usually Ki stands for a dissociation constant, usually derived from enzyme kinetics or from competition with a known ligand.

Test [1] addresses T1, human MOR (Homo sapiens, UniProt P35372). Kind of test: Stimulation/inhibition of [35S]GTPγS binding mediated by the MOR. The note with it: from [35S]GTPγS stimulation and inhibition data. The format is biochemical. An outline of the steps:
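Membranes from CHO cells stably expressing human MOR (7.5 μg protein/tube) were incubated 60 min at 30 °C with 12 test compound concentrations in 50 mM Tris–HCl, 3 mM MgCl2, 100 mM NaCl, 0.2 mM EGTA, pH 7.4, plus 3 μM GDP and 80 pmol [35S]GTPγS. Antagonist mode used 200 nM DAMGO. Nonspecific binding was defined with 10 μM GTPγS. Filter-bound counts were given as % stimulation over basal; at least three experiments in triplicate.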
In general terms: Binding of GTPγS marks nucleotide exchange on a G protein.

Test [2] concerns the target T2, human KOR (Homo sapiens, UniProt P41145). Briefly: Stimulation/inhibition of [35S]GTPγS binding mediated by the KOR. The format is biochemical. The note with it: from [35S]GTPγS stimulation and inhibition data. An outline of the steps: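 CHO membranes stably expressing human KOR (15 μg protein/tube) were incubated 60 min at 30 °C with 12 concentrations of test compound in 50 mM Tris–HCl, 3 mM MgCl2, 100 mM NaCl, 0.2 mM EGTA, pH 7.4, with 3 μM GDP and […] [35S]GTPγS. Antagonism was tested against 30 nM U50,488. Nonspecific binding used 10 μM GTPγS. After filtration and counting, results were expressed as % stimulation over basal; ≥3 experiments, triplicate.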

In test [3] the test system is morphine dependent monkeys. The conditions noted are these: more potent (in contrast to cyclorphan); cited from earlier work.
Another test deals with Male Sprague Dawley rats. Kind of test: Intracranial self-stimulation. The conditions noted are these: i.p., measured for 1 hr; for Effect on ICSS thresholds: butorphan 0.25-4.0 mg/kg, 8 1.0-30.0 mg/kg. The format is in vivo, rat. Put shortly:
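Rats carried monopolar electrodes in the medial forebrain bundle (lateral hypothalamus). They were trained on FR1 at 141 Hz (500 ms trains) by the rate-frequency method until thresholds were stable (±10%, 4 days); N=6 per cohort. Baseline was the mean of the last two of three 15-min functions. Ascending i.p. doses were given in 20% DMSO/water or 0.9% saline, then four 15-min trials. Output was percent of baseline, by two-way repeated-measures ANOVA with Tukey.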

A further test concerns rats. The note with it: ref 10b; cited from earlier work.
Test [4] concerns the target T2, human KOR. The note with it: cited from earlier work.
The target in test [5] is T2, human KOR. The note with it: from [35S]GTPγS stimulation and inhibition data; cited from earlier work.
The target of test [6] is T1, human MOR. The conditions noted are these: from [35S]GTPγS stimulation and inhibition data; cited from earlier work.
The next test deals with mice. The note with it: cited from earlier work.
The next test deals with rhesus monkeys. The conditions noted are these: cited from earlier work.

T1 sequence (P35372 whole entry): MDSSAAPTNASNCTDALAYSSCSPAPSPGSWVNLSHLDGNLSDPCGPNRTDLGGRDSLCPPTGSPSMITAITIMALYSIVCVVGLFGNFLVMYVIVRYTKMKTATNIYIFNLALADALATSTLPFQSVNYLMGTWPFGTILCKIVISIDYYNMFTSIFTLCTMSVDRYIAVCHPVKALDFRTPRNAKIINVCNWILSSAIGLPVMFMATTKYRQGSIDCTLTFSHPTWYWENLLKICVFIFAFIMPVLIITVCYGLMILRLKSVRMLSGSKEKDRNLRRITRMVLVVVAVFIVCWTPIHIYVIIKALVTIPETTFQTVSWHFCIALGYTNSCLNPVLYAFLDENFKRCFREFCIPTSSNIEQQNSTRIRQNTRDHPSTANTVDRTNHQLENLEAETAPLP
T2 sequence (P41145 whole entry): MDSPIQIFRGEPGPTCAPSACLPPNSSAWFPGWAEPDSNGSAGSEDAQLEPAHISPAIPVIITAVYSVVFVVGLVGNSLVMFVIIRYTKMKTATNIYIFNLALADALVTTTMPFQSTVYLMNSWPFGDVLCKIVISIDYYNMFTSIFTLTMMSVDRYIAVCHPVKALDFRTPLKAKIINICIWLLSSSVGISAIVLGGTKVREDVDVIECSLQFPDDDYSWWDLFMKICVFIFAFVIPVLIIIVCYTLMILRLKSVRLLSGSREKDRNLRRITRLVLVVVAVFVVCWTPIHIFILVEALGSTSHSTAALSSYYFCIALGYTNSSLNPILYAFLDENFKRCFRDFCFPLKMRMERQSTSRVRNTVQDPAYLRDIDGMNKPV

Take `COc1ccc2c(c1)[C@]13CCN(CC4CC4)[C@H](C2)[C@@H]1Cc1sc(NC(C)=O)nc1C3` [Compound 10, 6,7-(2-N-Acetyl)aminothiazolo-N-cyclopropylmethyl-3-methoxymorphinan]: the “Pharmacological properties at the MOR (agonist/antagonist)” value on human MOR [1] was “agonist and antagonist properties”. In addition, the “Pharmacological properties at the KOR (agonist/antagonist)” value at human KOR [2] is on record as “full agonists”.

Take `Oc1ccc2c(c1)[C@@]13CCCC[C@H]1[C@@H](C2)N(CC1CCC1)CC3` [Butorphan]: the “Potency in suppressing abstinence” value in [3] is 40 times. Besides, the “Effect on maximum rates of responding” value in the test with Male Sprague Dawley rats (4.0 mg/kg) is “significantly decreased rates of responding”. For the same compound, the “Effect on ICSS thresholds” value with Male Sprague Dawley rats is “no significant effect”. Further, the “Antinociception in the warm-water tail flick test” value in the test with rats was “full antinociception”.

Consider `Nc1nc2c(s1)C[C@H]1[C@H]3Cc4ccc(O)cc4[C@@]1(CCN3CC1CC1)C2` [Compound 8], for which, on human KOR [4] (read-out: Ki [3H]U69,593 (κ), CHO membranes, human KOR, ± SEM), the Ki was 0.072 ± 0.0039 nM. The “Pharmacological properties at the KOR (agonist/antagonist)” value on human KOR [5] is “both agonist and antagonist properties”. The “Effect on ICSS thresholds” value in the test on Male Sprague Dawley rats was “no significant effect”.

On to `COc1ccc2c(c1)[C@]13CCN(CC4CC4)[C@H](C2)[C@@H]1Cc1sc(N)nc1C3` [Compound 7], for which the “Selectivity δ/κ” value on human KOR [4] (ratio of Ki values) is 7. Moreover, at human MOR [6], the “Pharmacological properties at the MOR (agonist/antagonist)” value was “agonist and antagonist properties”. For the same compound, on human KOR [5], the “Pharmacological properties at the KOR (agonist/antagonist)” value was “full agonists”.

Turning to `CNc1nc2c(s1)C[C@H]1[C@H]3Cc4ccc(OC)cc4[C@@]1(CCN3CC1CC1)C2` [Compound 11, 6,7-(2-N-Methyl)aminothiazolo-N-cyclopropylmethyl-3-methoxymorphinan], the “Pharmacological properties at the MOR (agonist/antagonist)” value at human MOR [1] is “agonist and antagonist properties”. Besides, the “Pharmacological properties at the KOR (agonist/antagonist)” value on human KOR [2] is given as “full agonists”.

Consider `CCNc1nc2cc3c(cc2s1)C[C@@H]1[C@@H]2CCCC[C@]32CCN1CC1CC1` [Compound 1c], for which the “Effect on morphine sensitization” value with mice is given as “inhibited morphine sensitization”.

Regarding `Oc1ccc2c(c1)[C@@]13CCCC[C@H]1[C@@H](C2)N(CC1CC1)CC3` [Cyclorphan], the “Antinociception in the warm-water tail flick test” value in the test on rats is on record as “partial effect”. In addition, the “Effect on cocaine self-administration” value with rhesus monkeys was “reduced cocaine self-administration”.
